Data set [1] in a line: Permeability from basolateral to apical side in human Caco2 cells at 100 uM after 5 mins by HPLC method. The conditions noted are these: caco-2, 5 min. Type of data set: ADME, cell-based.
Data set [2] has as its system MCF7. Put plainly: Cell cycle arrest in human MCF7 cells assessed as accumulation at S phase at 1 uM after 48 hrs by propidium iodide staining based flow cytometry (reference value: 37.18%). Type of data set: functional. The method in brief:
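MCF-7 cells, 5 × 10^4 per well, seeded overnight, then exposed to 0.125–1 μM compound, or DMSO, for 48 h. Ethanol-fixed (70%, −20 °C, 12 h) and stained with PI/RNase at 37 °C for 30 min. Phase distribution determined by flow cytometry.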

The test system of data set [3] is Bel-7402. Description: Cell cycle arrest in human Bel7402 cells assessed as accumulation at G1 phase at 0.5 uM after 48 hrs by propidium iodide staining based flow cytometry (reference value: 34.61%). Type of data set: functional. (Flow cytometry measures light scatter and fluorescence of single cells or particles in a stream.)
Data set [4] has as its target T1, M-phase inducer phosphatase 3 (Homo sapiens) (UniProt P30307).
T1 sequence (whole entry): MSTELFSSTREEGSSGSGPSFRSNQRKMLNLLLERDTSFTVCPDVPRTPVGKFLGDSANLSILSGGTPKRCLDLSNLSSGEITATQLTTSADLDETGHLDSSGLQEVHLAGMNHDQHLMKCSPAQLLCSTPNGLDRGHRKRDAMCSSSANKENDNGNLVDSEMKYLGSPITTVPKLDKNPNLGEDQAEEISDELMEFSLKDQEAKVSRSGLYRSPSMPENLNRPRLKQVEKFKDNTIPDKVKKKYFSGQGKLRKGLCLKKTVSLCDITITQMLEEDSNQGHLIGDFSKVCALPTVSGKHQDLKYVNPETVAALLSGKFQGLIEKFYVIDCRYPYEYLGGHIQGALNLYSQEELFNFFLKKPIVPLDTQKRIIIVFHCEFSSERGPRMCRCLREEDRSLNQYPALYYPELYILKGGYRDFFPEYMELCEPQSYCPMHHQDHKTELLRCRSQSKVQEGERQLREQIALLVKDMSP
Put plainly: Induction of cdc25c phosphorylation in human MCF7 cells after 48 hrs by Western blot method. Type of data set: cell-based. The method in brief: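 MCF-7 cells were treated at 0, 0.125, 0.25, 0.5 or 1 μM for 48 h, washed in ice-cold PBS and lysed on ice for 20 min. Lysates were spun at 13,000 g, 4 °C. 20 μg protein was run on SDS-PAGE and blotted to PVDF, probed overnight at 4 °C with primary antibodies, then with fluorescent secondary antibodies. Band density was expressed relative to β-actin; three independent experiments.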
Background: Immunoblotting shows a protein as a band on a membrane.

The test system of data set [5] is MCF7. Put plainly: Cytotoxicity against human MCF7 cells at 10 to 50 uM after 24 hrs by LDH assay. Format: functional, cell-based. The method in brief: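 Membrane integrity assay on MCF-7 and Bel-7402 cells seeded at ~5 × 10^3 per well for 24 h, then given compounds at 10, 20 or 50 μM. Culture medium collected and assayed with CytoTox-ONE LDH reagent for 10 min, followed by stop solution. Fluorescence read at Ex 560/Em 590 nm. Expressed as percentage of unstimulated cells.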

The subject of data set [6] is MCF7. Description: Induction of apoptosis in human MCF7 cells assessed as live cells at 0.5 uM after 24 hrs by Annexin-V FITC/propidium iodide staining based flow cytometry (reference value: 97%). Type of data set: functional.
The test system of data set [7] is MCF7. Put plainly: Induction of apoptosis in human MCF7 cells assessed as necrotic cells at 0.5 uM after 24 hrs by Annexin-V FITC/propidium iodide staining based flow cytometry (reference value: 0.102%). Format: functional.
Data set [8] relates to MCF7. Description: Induction of apoptosis in human MCF7 cells assessed as late apoptotic cells at 1 uM after 24 hrs by Annexin-V FITC/propidium iodide staining based flow cytometry (reference value: 0.255%). Format: functional.
Data set [9] relates to MCF7. Description: Induction of mitochondrial membrane potential depolarization in human MCF7 cells assessed as ratio of red fluorescence to green fluorescence at 1 uM after 36 hrs by JC1 staining based fluorescence microscopic method (reference value: 1.433). Format: functional. The method in brief: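 MCF-7 cells were treated with 0, 0.25, 0.5 or 1 μM for 36 h and loaded with 10 μg/mL JC-1 for 30 min at 37 °C, then washed in PBS. Monomers were read at ex 490/em 535 nm and aggregates at ex 525/em 600 nm, by plate reader or fluorescence microscopy. The red/green ratio came from 10,000 cells per group, in triplicate, mean ± SD.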

Data set [10] has as its system Mus musculus. Put plainly: Hepatotoxicity in Balb/c nude mouse xenografted with human MCF7 cells assessed as morphological changes in liver at 20 mg/kg/day, iv for 4 weeks by hematoxylin and eosin staining based microscopic method. Format: toxicity, organism-based. The conditions noted are these: in vivo, 672 h. The method in brief: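 Male BALB/c nude mice (6 weeks old) carrying subcutaneous MCF-7 xenografts (1 × 10^6 cells). Dosed iv 20 mg/kg daily for 28 days in 10% DMF/2% poloxamer/88% saline; six mice per group. Organs then fixed in 4% paraformaldehyde, paraffin-embedded, cut at 5 μm, stained with Harris hematoxylin and eosin-phloxine, and examined by light microscopy.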
(In xenograft studies the graft and the host belong to different species.)

In data set [11] the test system is Mus musculus. Description: Toxicity in Balb/c nude mouse xenografted with human MCF7 cells assessed as morphological changes in spleen at 20 mg/kg/day, iv for 4 weeks by hematoxylin and eosin staining based microscopic method. Type of data set: organism-based. The note with it: in vivo, 672 h. The method in brief: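 Male BALB/c nude mice aged six weeks received 1 × 10^6 MCF-7 cells subcutaneously in the right flank. After 7 d they were randomized and dosed 20 mg/kg iv once daily in 10% DMF/2% poloxamer/88% saline; saline control. Heart, liver, spleen, lung and kidney were fixed in 4% paraformaldehyde, paraffin-embedded, sectioned at 5 μm, H&E stained and examined microscopically.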

The source made the active and inactive calls. The calls are words filed in the database; no cut-off is given here.

`C=C1C(=O)[C@]23[C@H](OC(=O)/C=C/c4ccccc4)[C@H]1CC[C@H]2[C@]12C=CCC(C)(C)[C@H]1[C@H](O)[C@]3(O)OC2`: the permeability entry in [1] was “Permeable”. Besides, the Activity in data set [2] is 30.01%; in data set [3], 34.56%; in [4], “Dose-dependent effect”; in data set [6], 54.3%; in [7], 2.18%; in [8], 45.2%. The Activity result in [10] and in [11] was “Non-Toxic” each time. Moreover, the result in data set [5] was inactive. Besides, the Ratio in data set [9] came out at 0.385.

The values are drawn from ChEMBL document CHEMBL3997810, “A Novel Potent Anticancer Compound Optimized from a Natural Oridonin Scaffold Induces Apoptosis and Cell Cycle Arrest through the Mitochondrial Pathway” (J Med Chem, 2017).
